Assay outcomes as filed in PubChem BioAssay.
KLK7 zymogen act: activators of human kallikrein-7 zymogen; purified proKLK7, EDANS-DABCYL substrate fluorescence; 100% is mature enzyme control, 0% vehicle; activation, % at 7 µM; 370,000 tested, 0.9% active; AID 652039;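 active means activation above the mean of all tested compounds plus 3 SD, computed per campaign excluding outliers beyond control limits, cut at about 13% in these data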
MEX-5 binding: C. elegans MEX-5 TCR-2 RNA binding activity. Q9XUB2. MEX-5/FITC-TCR2 RNA binding, fluorescence polarization; stronger effect = lower value. 300,000 tested, 0.38% active. activity score (negative = inhibition of binding), % at 10 µM;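 active means inhibition past about -25% in most replicates, and total fluorescence under double the plate's negative control median, limit read from the data; inconclusive means replicates evenly split on the limit, or fluorescence at least double controls; inactive means too little inhibition in most replicates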;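 further: 0% = DMSO and -100% = 5 µM competing unlabeled TCR2 RNA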
RanGTP-Impb inh: disruptors of Ran-importin-beta complex formation – biochemical, FRET, CFP-Ran, YFP-importin-beta, homogeneous, primary screen; cell-free CFP-Ran/YFP-importin-beta FRET ratio; inhibition, % (concentration not given with the values); 300,000 tested, 1.1% active;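 active means more than half of the replicate wells show a fall in the fluorescence ratio signal beyond about 16%, limit read from the data, passing the limit was not always enough; inconclusive means exactly half of the replicate wells pass the set limit; inactive means fewer than half of replicates pass the limit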;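 further: 0% = DMSO wells and 100% = Ran loaded with GDP instead of GTP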
Runt-SMMHC FRET: blocks binding of human RUNX1 Runt domain to CBFb-SMMHC | Q01196+Q13951 | Cerulean-Runt/Venus-CBFb-SMMHC FRET ratio 530/480, 1 h | inhibition, % at 20 µM | 220,000 tested, 0.74% active;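 active means mean inhibition across duplicate retests at 20 µM reaching about 50%, limit read from the data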;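 further: 0% = DMSO wells and 100% = wells with excess untagged CBFb-SMMHC; inhibitors lower the FRET ratio by blocking Runt binding to CBFb-SMMHC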
Target sequence (Q01196 whole entry, looked up, the tested form may be a part): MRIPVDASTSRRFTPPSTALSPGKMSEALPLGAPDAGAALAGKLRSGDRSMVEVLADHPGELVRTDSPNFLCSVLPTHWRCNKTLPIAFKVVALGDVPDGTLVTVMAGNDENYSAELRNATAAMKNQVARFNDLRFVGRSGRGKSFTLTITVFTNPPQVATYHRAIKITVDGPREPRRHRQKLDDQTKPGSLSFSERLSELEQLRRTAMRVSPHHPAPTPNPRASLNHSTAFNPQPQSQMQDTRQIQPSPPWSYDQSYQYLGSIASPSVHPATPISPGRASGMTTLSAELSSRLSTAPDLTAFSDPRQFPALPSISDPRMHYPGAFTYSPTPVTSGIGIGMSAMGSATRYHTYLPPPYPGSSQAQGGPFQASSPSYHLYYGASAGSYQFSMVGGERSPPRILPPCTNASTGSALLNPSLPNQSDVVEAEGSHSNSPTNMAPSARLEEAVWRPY
Target sequence (Q13951 whole entry, looked up, the tested form may be a part): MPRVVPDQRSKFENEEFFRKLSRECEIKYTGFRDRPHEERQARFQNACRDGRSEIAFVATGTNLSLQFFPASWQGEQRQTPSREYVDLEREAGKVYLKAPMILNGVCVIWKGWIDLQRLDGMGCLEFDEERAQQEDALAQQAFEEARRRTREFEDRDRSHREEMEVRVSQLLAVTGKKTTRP
Runt-CBFb FRET: blocks binding of human RUNX1 Runt domain to CBFb; inhibition, % at 20 µM; 220,000 tested, 0.46% active; Q01196+Q13951; AID 1496; Cerulean-Runt/Venus-CBFb FRET ratio 530/480, 1 h;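 active means inhibition over about 50% at 20 µM in the single-dose screen, limit read from the data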;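 further: 0% = DMSO wells and 100% = excess unlabeled CBFb competitor control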
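Buffer or medium: Tris pH 7.5 buffer with BSA. Assay system: Cerulean-labeled Runt domain protein. Amount: each fluorescent fusion protein 100 nM. Read-out basis: loss of energy transfer signal. Incubation: 1 h compound exposure, room temperature. Probe or stimulus: Venus-CBFb binding partner, 100 nM. Detection: FRET, excitation 422 nm, emission at 530 and 480 nm.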
RUNX1 CBFb TR: disrupts human RUNX1 Runt domain binding to CBFb. shares compounds with Runt-CBFb FRET. TR-FRET RUNX1 Runt domain-CBFb binding. inhibition, % at 20 µM. 480 tested, 20% active. AID 1502; in the data active means inhibition above about 40%
Starred values were filed as active, the others as inactive; ? = inconclusive; . = not tested or not shown. This is a sample that favours compounds with a hit; in the whole collection about 2.1% have one here.

SMILES	KLK7 zymogen act	MEX-5 binding	RanGTP-Impb inh	Runt-SMMHC FRET	Runt-CBFb FRET	RUNX1 CBFb TR
COc1ccc2c(c1)c(=O)oc1cc(OCC(=O)N3CCCC(C)C3)ccc12 (configuration not stated)	-32	2	-4	-2	1	.
COc1ccc2nc(C)cc(Sc3nc4ccccc4s3)c2c1	-2	-1	3	7	-6	.
Cn1c2ccccc2c(=O)c2ccc(NCc3ccc4c(c3)OCO4)cc21	-20	.	.	.	.	.
O=c1oc2c(-c3cccc(F)c3)cc(O)cc2s1	-7	-2	-1	9	58*	23
CC(C)Cc1csc(NC(=O)c2ccccc2Cl)c1C(=O)O	0	0	-4	-9	105*	3
O=C(O)/C(=C\c1ccc(Cl)cc1)c1ccc(S(=O)(=O)N2CCCC2)s1	0	.	.	.	.	.
O=C1/C(=C/c2ccc([N+](=O)[O-])cc2)Oc2cc(O)ccc21	0	0	-7	.	.	.
O=C1c2ccccc2NC(c2ccccc2)N1Cc1ccccc1 (configuration not stated)	9	3	4	.	.	.
Oc1ccc(/C=N/N=C(c2ccccc2)c2ccccc2)c(O)c1O	0	.	.	46	57*	63*
O=C(O)C[C@@H]1C(=O)O[C@@H]2C(COC(=O)c3cc(O)c(O)c(O)c3)O[C@@H](OC(=O)c3cc(O)c(O)c(O)c3)[C@@H](OC(=O)c3cc(O)c(O)c4c3[C@H]1[C@H](O)C(=O)O4)[C@H]2OC(=O)c1cc(O)c(O)c(O)c1 (some centres not stated)	.	.	.	4	51*	49*
NS(=O)(=O)c1ccc(N/C=C\C(=O)c2ccc3ccccc3c2)cc1	-2	-3	-3	-62	50*	44*
O=C(O)C(=O)/C(=C\c1cccc(Cl)c1)c1ccc2ccccc2n1	-7	-12	-9	37	6	.
CCCCCC(=O)N1C[C@H](O)[C@@H](n2cc(C3CC3)nn2)C[C@@H]1c1ccc(OC)cc1	0	.	.	.	.	.
CC(C)Oc1ccc(CN2CCC2(C)C(=O)NCc2cccc3ccccc23)cc1 (configuration not stated)	1	.	.	.	.	.
O=C(O)C1OC(Oc2cc3oc(-c4ccccc4)cc(=O)c3c(O)c2O)C(O)C(O)C1O (configuration not stated)	3	-60*	1	37	56*	9
Cc1ccc(/C=C/C(=O)N2CCN(c3ccc(F)cc3)CC2)o1	0	0	3	20	51*	33
O=C1Nc2ccccc2S/C1=C/NCc1ccccc1Cl	0	0	0	26	59*	14
O=C(Cc1ccccc1)N/N=C/c1cc(Br)cc(Cl)c1O	-6	3	18*	92*	28	.
COc1cc2c(cc1CNC[C@H]1O[C@@H](n3ccc(N)nc3=O)[C@H](O)[C@@H]1O)OCO2	1	.	.	.	.	.
Cc1ccc2nc(N3CC(C)OC(C)C3)nc(-c3ccccc3)c2c1 (configuration not stated)	0	1	?	.	.	.
NS(=O)(=O)c1ccc(NC(=S)NCc2ccccc2)cc1	0	3	5	28	52*	6
O=CN/C=C/c1cc(O)ccc1O	-65	.	.	59*	65*	-2
COc1cc(/C=C/C(=O)N2CCN(C(=O)/C=C/c3cc(OC)c(OC)c(OC)c3)CC2)cc(OC)c1OC	.	2	1	.	.	.
O=C1C(Cl)=C(Nc2ccc3cn[nH]c3c2)C(=O)c2ccccc21	0	-5	4	32	51*	-19
Cc1ncc(CO)c(/C=N/NC(=O)c2cc(O)c(O)c(O)c2)c1O	.	-39*	8	51*	57*	66*
SMILES	KLK7 zymogen act	MEX-5 binding	RanGTP-Impb inh	Runt-SMMHC FRET	Runt-CBFb FRET	RUNX1 CBFb TR
COc1ccccc1N1CCN(C(=O)c2ccc3nc(-c4ccco4)c(-c4ccco4)nc3c2)CC1	-1	0	33*	-43	9	.
O=C(CCC1N=C2c3ccccc3N=C(SCc3ccc(F)cc3)N2C1=O)NCc1ccco1 (configuration not stated)	0	-4	?	5	2	.
COc1cc(/C=C2\CCc3c2nc2ccccc2c3C(=O)O)cc(OC)c1OC	6	-26*	-7	-81	-28	.
CC(=Nc1ccc(O)cc1)c1sc2ccccc2c1O	-1	-19	2	-98	-22	.
Oc1c(C=Nc2ccccc2Cl)[nH]c2ccccc12	0	-29*	3	-34	2	.
Cc1cccc(S(=O)(=O)NC(=O)C2(C)CCN2C(=O)C/C=C/c2ccccc2)c1 (configuration not stated)	0	.	.	.	.	.
COc1ccc(-c2nc3c(c(=O)c4ccccc4n3C)c(=O)n2Cc2ccccc2)cc1	0	1	-1	4	53*	61*
CCOCc1nnc(NC(=O)C2CCN(C(=O)C3CC(=O)N(c4ccc(C)cc4)C3)CC2)s1 (configuration not stated)	0	0	9	.	.	.
Cc1cc(C(=O)O)ccc1-n1c(C)ccc1C	.	-88*	2	.	.	.
CCc1cc(=O)oc2c(CNC(Cc3ccccc3)C(=O)O)c(O)ccc12 (configuration not stated)	-5	-2	1	.	.	.
Cc1[nH]c2ccccc2c1C1=NNC(=Nc2ccc(F)cc2)SC1	1	1	.	47	53*	-2
CCOC(=O)c1ccc(N2C(=O)c3n[nH]c(-c4ccco4)c3C2c2ccc([N+](=O)[O-])cc2)cc1 (configuration not stated)	0	2	7	8	68*	30
O=C(CSc1ncnc2ccccc12)c1ccco1	.	4	?	116*	59*	42*
CC1CC/C(=N/Nc2ccccc2)C(=O)N1 (configuration not stated)	0	3	-3	1	51*	14
COc1cc(C2C3=C(CC(C)(C)CC3=O)Nc3c2c(=O)[nH]c(=O)n3Cc2ccccc2)ccc1O (configuration not stated)	-28	2	?	115*	76*	6
CC(=O)NNc1nc(-c2ccccc2)c2cc(Cl)ccc2n1	-1	.	.	.	.	.
CC(=O)Nc1ccc(S(=O)(=O)N2CCN(c3cc(C(F)(F)F)ccn3)CC2)cc1	1	0	2	-3	56*	76*
CCN(CC)c1ccc(/C=c2/sc3nnc(-c4ccccc4C)n3c2=O)cc1	-1	-63*	-7	-64	-13	.
O=C1CC(c2ccccc2)n2nc(N3C(=O)c4ccccc4C3=O)nc2N1 (configuration not stated)	0	-4	4	-1	0	.
Cc1ccc(C(=O)n2nnc3ccccc32)cc1[N+](=O)[O-]	0	1	-8	-2	89*	-8
COc1ccccc1CNC(=O)C(=O)NCC1CCCN1S(=O)(=O)c1cc(C)ccc1C (configuration not stated)	0	.	.	.	.	.
COC(=O)c1cc(=O)nc2sc(-c3ccc(F)cc3)nn12	.	1	0	5	52*	22
CCCCN1C(=O)C(CC(=O)NCCCN(C)C)CC(C(=O)N2CCCCCC2)=C1C (configuration not stated)	-1	.	.	.	.	.
